Reference: ChEMBL document CHEMBL1128603, “Novel deltorphin heptapeptide analogs with potent delta agonist, delta antagonist, or mixed mu antagonist/delta agonist properties” (J Med Chem, 1995)
Starred links: 1 amine or outer side, 2 acyl side, 3 side chain; linkers in the order of their positions; H or OH if unused. Non-standard residues stand in square brackets, D forms with d. Residues, ends and D or L forms follow the SMILES beside them. X1 = CSCC[C@H](CN([C@@H](Cc1ccccc1)C(=O)[*:2])[*:1])N[*:3]; Tle = CC(C)(C)[C@H](N)C(=O)O; NBuGly = CCCCNCC(=O)O

What was measured:
Cavia porcellus = species on record: Cavia porcellus; assay: In vitro inhibitory concentration against electrically induced contraction of guinea pig ileum (GPI); format: functional
In short: (§1)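 Electrically stimulated isolated tissue: longitudinal muscle strips of Hartley guinea pig ileum (250-300 g) for GPI, vas deferens of male ddY mouse (25-35 g) for MVD. IC50 read from log dose-response curves of contraction inhibition.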

Mus musculus = species on record: Mus musculus; assay: In vitro inhibitory concentration against electrically induced contraction of mouse vas deferens (MVD); format: functional; in short: as §1
[1] = target: Delta-type opioid receptor (Rattus norvegicus, UniProt P33533); assay: Inhibition of [3H]-DADLE binding to rat brain delta receptor
Delta-type opioid receptor, sequence (P33533 whole entry): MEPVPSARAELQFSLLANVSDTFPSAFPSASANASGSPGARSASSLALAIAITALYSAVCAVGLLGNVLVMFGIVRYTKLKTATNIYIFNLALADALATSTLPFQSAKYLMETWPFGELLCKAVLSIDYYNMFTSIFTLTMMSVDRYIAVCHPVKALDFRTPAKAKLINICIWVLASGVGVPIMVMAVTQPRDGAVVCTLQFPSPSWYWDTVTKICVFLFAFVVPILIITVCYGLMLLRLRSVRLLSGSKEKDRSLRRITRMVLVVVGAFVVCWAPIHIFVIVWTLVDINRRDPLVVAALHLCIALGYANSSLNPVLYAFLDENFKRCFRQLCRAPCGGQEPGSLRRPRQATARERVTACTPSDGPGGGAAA
In short: (§2)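 Crude rat brain synaptosomal fraction (600 μg protein/mL) in 50 mM Tris-HCl pH 7.4 with BSA, bacitracin, bestatin and soybean trypsin inhibitor. Radioligand [3H]DAGO (μ) or [3H]DADLE (δ) at 2 nM. The δ assay also held 2.6 μM [Nα-MePhe3,D-Pro4]morphiceptin to block μ sites. Nonspecific binding with 1 μM unlabeled ligand. Incubated 60 min at 25 °C, filtered on PEI-soaked GF/B, counted by scintillation. Ki from IC50 by Cheng-Prusoff; mean of three.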

Mu-type opioid receptor = Mu-type opioid receptor (Rattus norvegicus, UniProt P33535); assay: Inhibition of [3H]DAGO binding to rat brain Opioid receptor mu 1; in short: as §2
Mu-type opioid receptor, sequence (P33535 whole entry): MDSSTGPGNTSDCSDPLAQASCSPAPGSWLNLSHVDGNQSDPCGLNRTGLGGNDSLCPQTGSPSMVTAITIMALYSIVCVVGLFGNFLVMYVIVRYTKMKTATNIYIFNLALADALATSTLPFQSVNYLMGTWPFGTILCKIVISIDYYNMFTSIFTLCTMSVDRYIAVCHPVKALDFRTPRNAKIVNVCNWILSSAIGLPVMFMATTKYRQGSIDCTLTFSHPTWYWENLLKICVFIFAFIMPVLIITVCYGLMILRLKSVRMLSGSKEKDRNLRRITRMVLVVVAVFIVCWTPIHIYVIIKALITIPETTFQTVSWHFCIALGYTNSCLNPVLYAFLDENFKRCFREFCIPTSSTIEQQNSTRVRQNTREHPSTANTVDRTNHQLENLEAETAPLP

[2] = IC50 ratio measured as the IC50 values of GPI to that of MVD.; format: functional
[3] = target: Opioid receptors; mu & delta (Rattus norvegicus) (UniProt P33533+P33535); assay: Relative binding affinity for mu and delta opioid receptors; format: protein assay
Opioid receptors; mu & delta (Rattus norvegicus), sequence (P33533 whole entry, looked up): as the sequence (P33533 whole entry) above
Opioid receptors; mu & delta (Rattus norvegicus), sequence (P33535 whole entry, looked up): as the sequence (P33535 whole entry) above

[4] = target: Delta-type opioid receptor (Mus musculus) (UniProt P32300); assay: Ratio of antagonistic activity against delta receptors in mouse vas deferens in presence and absence of delta agonist DADLE; format: functional
Delta-type opioid receptor (Mus musculus), sequence (P32300 whole entry): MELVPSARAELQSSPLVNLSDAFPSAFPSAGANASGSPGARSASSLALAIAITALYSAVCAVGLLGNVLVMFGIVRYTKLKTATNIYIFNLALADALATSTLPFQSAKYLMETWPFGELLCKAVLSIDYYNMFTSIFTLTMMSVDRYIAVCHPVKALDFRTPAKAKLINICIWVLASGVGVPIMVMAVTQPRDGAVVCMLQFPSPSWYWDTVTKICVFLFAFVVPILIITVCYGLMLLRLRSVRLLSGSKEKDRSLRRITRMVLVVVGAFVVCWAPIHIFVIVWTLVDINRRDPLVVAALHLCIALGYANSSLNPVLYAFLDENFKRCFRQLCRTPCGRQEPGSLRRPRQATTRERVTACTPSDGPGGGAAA
In short: (§3)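 Agonist log dose-response curves were run with and without a fixed antagonist level. Ke was derived from the ratio of the IC50 values.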

[5] = target: Delta-type opioid receptor (Mus musculus) (UniProt P32300); assay: Ratio of antagonistic activity against delta receptors in mouse vas deferens in presence and absence of delta agonist deltorphin; format: functional; in short: as §3
[6] = target: Delta-type opioid receptor (Mus musculus) (UniProt P32300); assay: Ratio of antagonistic activity against delta receptors in mouse vas deferens in presence and absence of delta agonist leu-enkephalin; format: functional; in short: as §3
[7] = target: Mu-type opioid receptor (Cavia porcellus) (UniProt P97266); assay: Ratio of antagonistic activity against mu receptors in guinea pig ileum in presence and absence of mu agonist DAGO; format: functional, tissue-based; in short: as §3
Mu-type opioid receptor (Cavia porcellus), sequence (P97266 whole entry): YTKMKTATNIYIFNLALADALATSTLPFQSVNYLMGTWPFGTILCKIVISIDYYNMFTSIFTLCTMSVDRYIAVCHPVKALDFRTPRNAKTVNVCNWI

[8] = target: Mu-type opioid receptor (Cavia porcellus) (UniProt P97266); assay: Ratio of antagonistic activity against mu receptors in guinea pig ileum in presence and absence of mu agonist dermorphin; format: functional, tissue-based; in short: as §3
[9] = target: Delta-type opioid receptor (Mus musculus) (UniProt P32300); assay: Ratio of antagonistic activity against delta receptors in mouse vas deferens in presence and absence of delta agonist DL-II; format: functional; in short: as §3
[10] = target: Delta-type opioid receptor (Mus musculus) (UniProt P32300); assay: Ratio of antagonistic activity against delta receptors in mouse vas deferens in presence and absence of delta agonist DPDPE; format: functional; in short: as §3

Compound	IC50 (Cavia porcellus; Cavia porcellus, Ileum) [nM]	IC50 (Mus musculus; Mus musculus) [nM]	Ki [1] [nM]	Ki (Mu-type opioid receptor) [nM]	Ratio [2]	Ki ratio [3]	also measured
CSCC[C@@H](NC(=O)[C@@H](N)Cc1ccc(O)cc1)C(=O)N[C@@H](Cc1ccccc1)C(=O)N[C@@H](Cc1c[nH]cn1)C(=O)N[C@@H](CC(C)C)C(=O)N[C@H](C(=O)N[C@@H](CC(=O)O)C(N)=O)C(C)(C)C	325	1.28	0.46	271	254	589	–
CCCCN(CC(=O)N[C@@H](CC(=O)O)C(N)=O)C(=O)[C@@H](NC(=O)[C@H](Cc1c[nH]cn1)NC(=O)[C@H](Cc1ccccc1)NC[C@@H](CCSC)NC(=O)[C@@H](N)Cc1ccc(O)cc1)C(C)(C)C (H-[X1](Tyr)H[Tle][NBuGly]D-NH2)	995	42	–	–	23	61	–
CC[C@H](C)N(CC(=O)N[C@@H](CC(=O)O)C(N)=O)C(=O)[C@H](CC(C)C)NC(=O)[C@H](Cc1c[nH]cn1)NC(=O)[C@H](Cc1ccccc1)NC(=O)[C@@H](CCSC)NC(=O)[C@@H](N)Cc1ccc(O)cc1 (stereo in doubt; 6a) [listing 1 of 2 here]	–	–	–	–	777	8730	–
CSCC[C@H](NC(=O)[C@H](C)NC(=O)[C@H](Cc1c[nH]cn1)NC(=O)[C@H](Cc1ccccc1)NC(=O)[C@@H](CCSC)NC(=O)[C@@H](N)Cc1ccc(O)cc1)C(=O)N[C@@H](CC(=O)O)C(N)=O	216	406	1.71	133	0.5	78	Ke [4]: 598 nM; Ke [5]: 632 nM; Ke [6]: 721 nM
CC[C@H](C)N(CC(=O)N[C@@H](CC(=O)O)C(N)=O)C(=O)[C@H](CC(C)C)NC(=O)[C@H](Cc1c[nH]cn1)NC(=O)[C@H](Cc1ccccc1)NC(=O)[C@@H](CCSC)NC(=O)[C@@H](N)Cc1ccc(O)cc1 (stereo in doubt; 6a) [listing 2 of 2 here]	–	–	0.1	856	–	–	IC50 (Cavia porcellus): 684 nM; IC50 (Mus musculus): 0.88 nM
Oc1ccc2c3c1O[C@H]1c4[nH]c5ccccc5c4C[C@@]4(O)[C@@H](C2)N(CC2CC2)CC[C@]314	–	–	–	–	–	–	Ke [7]: 52.2 nM; Ke [8]: 151 nM; Ke [4]: 0.67 nM; Ke [9]: 0.67 nM; Ke [10]: 0.65 nM; Ke [5]: 0.65 nM; Ke [6]: 0.94 nM
CSCC[C@H](NC(=O)[C@@H](NC(=O)[C@H](Cc1c[nH]cn1)NC(=O)[C@H](Cc1ccccc1)NC(=O)[C@@H](CCSC)NC(=O)[C@@H](N)Cc1ccc(O)cc1)C(C)(C)C)C(=O)N[C@@H](CC(=O)O)C(N)=O	1200	2430	9.45	382	0.5	40	Ke [4]: 15.8 nM; Ke [9]: 17.2 nM; Ke [10]: 311 nM; Ke [5]: 16.1 nM; Ke [6]: 18.4 nM
CCCCN(CC(=O)N[C@@H](CC(=O)O)C(N)=O)C(=O)[C@H](CC(C)C)NC(=O)[C@H](Cc1cnc[nH]1)NC(=O)[C@H](Cc1ccccc1)NC[C@@H](CCSC)NC(=O)[C@@H](N)Cc1ccc(O)cc1 (H-[X1](Tyr)HL[NBuGly]D-NH2)	–	–	1.89	143	–	–	–
CCCCN(CC(=O)N[C@@H](CC(=O)O)C(N)=O)C(=O)[C@@H](NC(=O)[C@H](Cc1cnc[nH]1)NC(=O)[C@H](Cc1ccccc1)NC[C@@H](CCSC)NC(=O)[C@@H](N)Cc1ccc(O)cc1)C(C)(C)C (H-[X1](Tyr)H[Tle][NBuGly]D-NH2)	–	–	2.56	157	–	–	–
CC[C@H](C)N(CC(=O)N[C@@H](CC(=O)O)C(N)=O)C(=O)[C@H](CC(C)C)NC(=O)[C@H](Cc1c[nH]cn1)NC(=O)[C@H](Cc1ccccc1)NC(=O)[C@@H](CCSC)NC(=O)[C@@H](N)Cc1ccc(O)cc1 (stereo in doubt; 6b) [listing 1 of 2 here]	–	–	–	–	844	9690	–
CCCCN(CC(=O)N[C@@H](CC(=O)O)C(N)=O)C(=O)[C@H](CC(C)C)NC(=O)[C@H](Cc1c[nH]cn1)NC(=O)[C@H](Cc1ccccc1)NC[C@@H](CCSC)NC(=O)[C@@H](N)Cc1ccc(O)cc1 (H-[X1](Tyr)HL[NBuGly]D-NH2)	422	26	–	–	16	76	–
CSCC[C@@H](NC(=O)[C@@H](N)Cc1ccc(O)cc1)C(=O)N[C@@H](Cc1ccccc1)C(=O)N[C@@H](Cc1c[nH]cn1)C(=O)N[C@@H](CC(C)C)C(=O)N(CC(=O)N[C@@H](CC(=O)O)C(N)=O)CC(C)C	3870	2.36	0.85	58	1640	68	Ke [7]: 138 nM; Ke [8]: 165 nM
CC[C@H](C)N(CC(=O)N[C@@H](CC(=O)O)C(N)=O)C(=O)[C@H](CC(C)C)NC(=O)[C@H](Cc1c[nH]cn1)NC(=O)[C@H](Cc1ccccc1)NC(=O)[C@@H](CCSC)NC(=O)[C@@H](N)Cc1ccc(O)cc1 (stereo in doubt; 6b) [listing 2 of 2 here]	642	0.76	0.09	798	–	–	–
CCCCN(CC(=O)N[C@@H](CC(=O)O)C(N)=O)C(=O)[C@H](CC(C)C)NC(=O)[C@H](Cc1c[nH]cn1)NC(=O)[C@H](Cc1ccccc1)NC(=O)[C@@H](CCSC)NC(=O)[C@@H](N)Cc1ccc(O)cc1	578	0.56	0.04	820	1030	18200	–
CSCC[C@H](NC(=O)[C@H](CC(C)C)NC(=O)[C@H](Cc1cnc[nH]1)NC(=O)[C@H](Cc1ccccc1)NC(=O)[C@@H](CCSC)NC(=O)[C@@H](N)Cc1ccc(O)cc1)C(=O)N[C@@H](CC(=O)O)C(N)=O (H-Y[dM]FHLMD-NH2)	632	0.93	0.19	219	–	–	–
CCCCN(CC(=O)N[C@@H](CC(=O)O)C(N)=O)C(=O)[C@@H](NC(=O)[C@H](Cc1c[nH]cn1)NC(=O)[C@H](Cc1ccccc1)NC(=O)[C@@H](CCSC)NC(=O)[C@@H](N)Cc1ccc(O)cc1)C(C)(C)C	1680	1910	12.4	152	0.9	12	Ke [7]: 520 nM; Ke [8]: 554 nM
